{"source": "ChEMBL document CHEMBL5042491", "about": "“Identification of Small Molecule Inhibitors of RNase L by Fragment-Based Drug Discovery” (J Med Chem, 2022)", "key": {"[1]": {"target": "T1, 2-5A-dependent ribonuclease (Homo sapiens) (UniProt Q05823)", "T1 sequence (whole entry)": "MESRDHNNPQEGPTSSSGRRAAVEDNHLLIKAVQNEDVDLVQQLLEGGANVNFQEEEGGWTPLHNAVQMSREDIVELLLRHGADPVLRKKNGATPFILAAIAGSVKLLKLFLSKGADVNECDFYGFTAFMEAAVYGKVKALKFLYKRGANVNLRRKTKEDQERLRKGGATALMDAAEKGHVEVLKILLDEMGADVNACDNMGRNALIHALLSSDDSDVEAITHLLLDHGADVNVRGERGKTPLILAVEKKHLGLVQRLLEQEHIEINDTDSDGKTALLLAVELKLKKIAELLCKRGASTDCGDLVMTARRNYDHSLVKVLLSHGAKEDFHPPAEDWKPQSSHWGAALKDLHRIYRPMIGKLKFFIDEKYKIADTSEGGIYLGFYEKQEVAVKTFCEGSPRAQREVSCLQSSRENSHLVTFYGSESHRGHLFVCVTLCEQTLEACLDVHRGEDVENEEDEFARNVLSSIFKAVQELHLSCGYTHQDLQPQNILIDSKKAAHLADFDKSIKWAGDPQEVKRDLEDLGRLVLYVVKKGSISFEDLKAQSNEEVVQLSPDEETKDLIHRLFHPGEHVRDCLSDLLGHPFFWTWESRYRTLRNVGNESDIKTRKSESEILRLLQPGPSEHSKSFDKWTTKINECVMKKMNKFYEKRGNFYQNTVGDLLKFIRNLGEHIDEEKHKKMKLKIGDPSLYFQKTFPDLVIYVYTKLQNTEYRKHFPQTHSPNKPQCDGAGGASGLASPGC", "assay": "Inhibition of recombinant full length H-RNAase L (1 to 741 residues) expressed in Escherichia coli BL21 (DE3) using 5'-FAM-UAA-UCA-AAU-UCU-UAU-UUG-CCC-CAU-UUU-UUU-GGU-UUA-BHQ-1-3' as substrate incubated for 60 min by FRET assay", "method_in_brief": "(§1)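 FRET cleavage assay. Recombinant RNase L (10 nM human or 2.5 nM porcine, final) was preincubated 10 min on ice with graded compound in 25 mM Tris pH 7.4, 100 mM KCl, 10 mM MgCl2, 2.5 mM DTT and 0.5 nM 2-5A. FAM/BHQ1 RNA probe was added and the mix held 1 h at room temperature. Read at ex 480/em 535 nm; triplicates; IC50 from dose-response.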"}, "[2]": {"target": "T2, 2-5A-dependent ribonuclease (Homo sapiens, UniProt Q05823)", "T2 sequence (Q05823 whole entry)": "T1 sequence (whole entry)", "assay": "Inhibition of recombinant full length H-RNAase L (1 to 741 residues) expressed in Escherichia coli BL21 (DE3) assessed as inhibition rate in presence of 2-5A and ATP/MgCl2 by STD-NMR spectroscopy"}, "Sus scrofa [3]": {"species_on_record": "Sus scrofa", "assay": "(§2) Inhibition of recombinant full length P-RNAase L (1 to 743 residues)expressed in Escherichia coli BL21 (DE3) assessed as inhibition rate in presence of 2-5A AND ATP/MgCl2 by STD-NMR spectroscopy", "conditions": "time 60.0 min"}, "[4]": {"assay": "as §2", "set-up": "species or system Sus scrofa"}, "Sus scrofa [5]": {"species_on_record": "Sus scrofa", "assay": "Inhibition of recombinant full length P-RNAase L (1 to 743 residues) expressed in Escherichia coli BL21 (DE3) using 5'-FAM-UAA-UCA-AAU-UCU-UAU-UUG-CCC-CAU-UUU-UUU-GGU-UUA-BHQ-1-3' as substrate incubated for 60 min by FRET assay", "method_in_brief": "as §1"}, "[6]": {"target": "T1, 2-5A-dependent ribonuclease (Homo sapiens)", "assay": "Inhibition of RNAase L in human A549 cells assessed as rRNA cleavage pretreated at 30 uM for 4 hrs followed by treated with 20 uM 2-5A by […] analysis", "assay_type": "cell-based", "method_in_brief": "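A549 cells were grown 16 h in RPMI with 10% FBS, then given inhibitor at 3, 10, 30 or 100 μM in fresh medium for 4 h. Trimeric 2-5A (20 μM) was then transfected with lipofectamine 2000 with inhibitor still present, for 2 h more. rRNA cleavage was read from total RNA on Bioanalyzer chips. NP40 lysates were western-blotted for RNase L and beta-actin.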"}, "[7]": {"assay": "Inhibition of full length P-RNAase L expressed in Escherichia coli BL21 (DE3) assessed as inhibition rate incubated for 15 min in presence of 20 nM 2-5A for 15 mins by Coomassie staining based SDS-PAGE analysis", "set-up": "species or system Sus scrofa"}, "[8]": {"target": "T2, 2-5A-dependent ribonuclease", "assay": "Inhibition of full length H-RNAase L expressed in Escherichia coli BL21 (DE3) assessed as inhibition rate incubated for 15 min in presence of 5 nM 2-5A for 15 mins by Coomassie staining based SDS-PAGE analysis"}, "[9]": {"assay": "Inhibition of P-RNAase L R353E mutant expressed in Escherichia coli BL21 (DE3) assessed as inhibition rate", "set-up": "species or system Sus scrofa"}, "[10]": {"assay": "Inhibition of P-RNAase L K164E mutant expressed in Escherichia coli BL21 (DE3) assessed as inhibition rate", "set-up": "species or system Sus scrofa"}, "[11]": {"assay": "Inhibition of full length P-RNAase L expressed in Escherichia coli BL21 (DE3) assessed as inhibition rate incubated for 15 min in presence of 1 nM 2-5A for 15 mins by Coomassie staining based SDS-PAGE analysis", "set-up": "species or system Sus scrofa"}, "[12]": {"target": "T2, 2-5A-dependent ribonuclease", "assay": "Inhibition of full length H-RNAase L expressed in Escherichia coli BL21 (DE3) assessed as inhibition rate incubated for 15 min in presence of 1 nM 2-5A for 15 mins by Coomassie staining based SDS-PAGE analysis"}, "[13]": {"assay": "Inhibition of wild type P-RNAase L expressed in Escherichia coli BL21 (DE3) assessed as inhibition rate", "set-up": "species or system Sus scrofa"}, "[14]": {"target": "T2, 2-5A-dependent ribonuclease", "assay": "Inhibition of full length H-RNAase L expressed in Escherichia coli BL21 (DE3) assessed as inhibition rate incubated for 15 min in presence of 20 nM 2-5A for 15 mins by Coomassie staining based SDS-PAGE analysis"}, "Sus scrofa [15]": {"species_on_record": "Sus scrofa", "assay": "Suppression of 2-5A-induced full length P-RNase L oligomerization in presence of upto 2 uM 2-5A at 40 uM by SDS-PAGE analysis", "method_in_brief": "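Full-length porcine RNase L (0.8 μM) with 5 mM MgCl2 was held 15 min on ice with or without inhibitor, then 15 min on ice with 2-5A. It was cross-linked with dimethyl suberimidate in triethanolamine (pH 8.5) for 1 h at room temperature. Samples were boiled in SDS loading buffer, run on 4-12% SDS-PAGE and stained with Coomassie.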"}, "[16]": {"assay": "Inhibition of full length P-RNAase L expressed in Escherichia coli BL21 (DE3) assessed as inhibition rate incubated for 15 min in presence of 5 nM 2-5A for 15 mins by Coomassie staining based SDS-PAGE analysis", "set-up": "species or system Sus scrofa"}}, "note": "pIC50: −log10 of the molar value. Activity calls are given as the source filed them. The calls are words filed in the database; no cut-off is given here."}
{"smiles": "CCCCOC(=O)c1ccc(O)cc1", "note": "[BUTYLPARABEN]", "values": [{"measurement": "inhibition", "setting": "[1]", "result": "Active"}, {"measurement": "pIC50", "setting": "[2]", "result": 2.62}, {"measurement": "inhibition", "setting": "Sus scrofa [3]", "result": "inactive"}]}
{"smiles": "O=c1c(O)c(-c2cc(O)c(O)c(O)c2)oc2cc(O)cc(O)c12", "note": "[MYRICETIN]", "values": [{"measurement": "pIC50", "setting": "[2]", "result": 3.58}, {"measurement": "pIC50", "setting": "[4]", "result": 3.76}]}
{"smiles": "C[S+]([O-])c1sc(Cl)c2c1C(=O)CCC2", "note": "(stereo not drawn)", "values": [{"measurement": "inhibition", "setting": "[1]", "result": "Active"}, {"measurement": "inhibition", "setting": "Sus scrofa [5]", "result": "Active"}]}
{"smiles": "O=c1cc(-c2ccc(O)cc2)oc2c([C@@H]3O[C@H](CO)[C@@H](O)[C@H](O)[C@H]3O)c(O)cc(O)c12", "note": "[VITEXIN]", "values": [{"measurement": "pIC50", "setting": "[2]", "result": 3.72}, {"measurement": "pIC50", "setting": "[4]", "result": 3.96}, {"measurement": "Activity", "setting": "[6]", "result": "inactive"}]}
{"smiles": "O=C(O)c1ccc(Cl)nc1Cl", "values": [{"measurement": "inhibition", "setting": "[1]", "result": "Active"}, {"measurement": "inhibition", "setting": "Sus scrofa [5]", "result": "Active"}]}
{"smiles": "O=c1c(O[C@@H]2O[C@H](CO)[C@H](O)[C@H](O)[C@H]2O)c(-c2ccc(O)c(O)c2)oc2cc(O)cc(O)c12", "note": "[HYPEROSIDE]", "values": [{"measurement": "pIC50", "setting": "[7]", "result": 5.85}, {"measurement": "pIC50", "setting": "[2]", "result": 5.79}, {"measurement": "pIC50", "setting": "[8]", "result": 5.88}, {"measurement": "pIC50", "setting": "[9]", "result": 6.19}, {"measurement": "pIC50", "setting": "[10]", "result": 5.99}, {"measurement": "pIC50", "setting": "[11]", "result": 5.83}, {"measurement": "pIC50", "setting": "[12]", "result": 5.87}, {"measurement": "Activity", "setting": "[6]", "result": "inactive"}, {"measurement": "pIC50", "setting": "[13]", "result": 6.05}, {"measurement": "pIC50", "setting": "[14]", "result": 5.85}, {"measurement": "inhibition", "setting": "Sus scrofa [15]", "result": "inactive"}, {"measurement": "pIC50", "setting": "[16]", "result": 5.85}]}
{"smiles": "Oc1ccc(Sc2ccc(O)cc2)cc1", "values": [{"measurement": "inhibition", "setting": "[1]", "result": "Active"}, {"measurement": "inhibition", "setting": "Sus scrofa [5]", "result": "Active"}]}
{"smiles": "Cc1cc(C(=O)O)cc(Cl)n1", "values": [{"measurement": "inhibition", "setting": "[1]", "result": "Active"}, {"measurement": "inhibition", "setting": "Sus scrofa [5]", "result": "Active"}]}
